Results from ChEMBL document CHEMBL1122064, “Synthesis and biological evaluation of 17-[131I]iodo-9-telluraheptadecanoic acid, a potential imaging agent” (J Med Chem, 1982).

Tests used:
Rattus norvegicus [1] = test: Distribution of radioactivity in liver of Fischer 344 female rat after 10 min of intravenous administration; format: ADME, organism-based; conditions: in vivo
Outline: (§1)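 Female Fischer 344 rats (10-12 weeks, 170-200 g) with food and water ad libitum. The 131I-labelled fatty acid was taken up in ethanol, added dropwise to stirred 6% BSA at 40 °C (final ethanol 10%), filtered, and injected into a lateral tail vein under ether. Rats were CO2-anaesthetised and killed; organs were excised, rinsed, blotted, weighed and Ge(Li)-counted. Results are mean (range) % injected dose/g.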

Rattus norvegicus [2] = test: Distribution of radioactivity in heart of Fischer 344 female rat after 7 days of intravenous administration; format: ADME, organism-based; conditions: in vivo, 168 h; outline: as §1
Rattus norvegicus [3] = test: Distribution of radioactivity in blood of Fischer 344 female rat after 30 min of intravenous administration; format: ADME, organism-based; conditions: in vivo, 0.5 h
Rattus norvegicus [4] = test: Distribution of radioactivity in heart of Fischer 344 female rat after 4 day of intravenous administration; format: ADME, organism-based; conditions: in vivo, 96 h; outline: as §1
Rattus norvegicus [5] = test: Distribution of radioactivity in liver of Fischer 344 female rat after 7 of days intravenous administration; format: ADME, organism-based; conditions: in vivo
Outline: (§2)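 Female Fischer 344 rats, 10-12 weeks old, 170-200 g, fed ad libitum. The 131I-labelled fatty acid was dissolved in absolute ethanol, added dropwise to stirred 6% bovine serum albumin at 40 °C (final ethanol 10%), filtered, and injected into a lateral tail vein under ether anaesthesia. Organs were excised, rinsed, blotted and weighed, then counted by Ge(Li) analyzer as percent injected dose/g.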

Rattus norvegicus [6] = test: Distribution of radioactivity in heart of Fischer 344 female rat after 60 min of intravenous administration; format: ADME, organism-based; conditions: in vivo, 1 h
Rattus norvegicus [7] = test: Distribution of radioactivity in kidneys of Fischer 344 female rat after 7 days of intravenous administration; format: ADME, organism-based, Kidney; conditions: in vivo, 168 h; outline: as §1
Rattus norvegicus [8] = test: Distribution of radioactivity in lungs of Fischer 344 female rat after 6 hr of intravenous administration; format: ADME, organism-based, Lung; conditions: in vivo; outline: as §2
Rattus norvegicus [9] = test: Distribution of radioactivity in brain of Fischer 344 female rat after 7 days of intravenous administration; format: ADME, organism-based; conditions: in vivo, 168 h; outline: as §1
Rattus norvegicus [10] = test: Distribution of radioactivity in liver of Fischer 344 female rat after 30 min of intravenous administration; format: ADME, organism-based; conditions: in vivo, 0.5 h
Outline: (§3)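 Female Fischer 344 rats, 10-12 weeks, 170-200 g, fed ad libitum. The labelled fatty acid was given in 6% bovine serum albumin via a lateral tail vein under ether anaesthesia. Rats were killed by CO2 anaesthesia and cervical fracture; organs were excised, rinsed, blotted, weighed and counted by Ge(Li) analyzer. Results are mean percent injected dose/g with range.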

Rattus norvegicus [11] = test: Distribution of radioactivity in lungs of Fischer 344 female rat after 60 min of intravenous administration; format: ADME, organism-based, Lung; conditions: in vivo, 1 h; outline: as §3
Rattus norvegicus [12] = test: Distribution of radioactivity in Thyroid of Fischer 344 female rat after 2 hr of intravenous administration; format: ADME, organism-based; conditions: in vivo; outline: as §1
Rattus norvegicus [13] = test: Distribution of radioactivity in brain of Fischer 344 female rat after 6 hr of intravenous administration; format: ADME, organism-based; conditions: in vivo; outline: as §1
Rattus norvegicus [14] = test: Distribution of radioactivity in kidneys of Fischer 344 female rat after 2 hr of intravenous administration; format: ADME, organism-based, Kidney; conditions: in vivo; outline: as §1
Rattus norvegicus [15] = test: Distribution of radioactivity in Thyroid of Fischer 344 female rat after 4 days of intravenous administration; format: ADME, organism-based; conditions: in vivo, 96 h; outline: as §1
Rattus norvegicus [16] = test: Distribution of radioactivity in blood of Fischer 344 female rat after 2 hr of intravenous administration; format: ADME, organism-based; conditions: in vivo; outline: as §1
Rattus norvegicus [17] = test: Distribution of radioactivity in lungs of Fischer 344 female rat after 7 days of intravenous administration; format: ADME, organism-based, Lung; conditions: in vivo, 168 h; outline: as §2
Rattus norvegicus [18] = test: Distribution of radioactivity in blood of Fischer 344 female rat after 4 days of intravenous administration; format: ADME, organism-based; conditions: in vivo, 96 h; outline: as §1
Rattus norvegicus [19] = test: Distribution of radioactivity in brain of Fischer 344 female rat after 2 min of intravenous administration; format: ADME, organism-based; conditions: in vivo; outline: as §1
Rattus norvegicus [20] = test: Distribution of radioactivity in Thyroid of Fischer 344 female rat after 2 min of intravenous administration; format: ADME, organism-based; conditions: in vivo; outline: as §1
Rattus norvegicus [21] = test: Distribution of radioactivity in Thyroid of Fischer 344 female rat after 30 min of intravenous administration; format: ADME, organism-based; conditions: in vivo, 0.5 h; outline: as §1
Rattus norvegicus [22] = test: Distribution of radioactivity in brain of Fischer 344 female rat after 2 hr of intravenous administration; format: ADME, organism-based; conditions: in vivo; outline: as §1
Rattus norvegicus [23] = test: Distribution of radioactivity in brain of Fischer 344 female rat after 30 min of intravenous administration; format: ADME, organism-based; conditions: in vivo, 0.5 h; outline: as §1
Rattus norvegicus [24] = test: Distribution of radioactivity in kidneys of Fischer 344 female rat after 10 min of intravenous administration; format: ADME, organism-based, Kidney; conditions: in vivo; outline: as §1
Rattus norvegicus [25] = test: Distribution of radioactivity in liver of Fischer 344 female rat after 6 hr of intravenous administration; format: ADME, organism-based; conditions: in vivo; outline: as §2
Rattus norvegicus [26] = test: Distribution of radioactivity in heart of Fischer 344 female rat after 10 min of intravenous administration; format: ADME, organism-based; conditions: in vivo; outline: as §1
Rattus norvegicus [27] = test: Distribution of radioactivity in kidneys of Fischer 344 female rat after 24 hr of intravenous administration; format: ADME, organism-based, Kidney; conditions: in vivo; outline: as §1
Rattus norvegicus [28] = test: Distribution of radioactivity in blood of Fischer 344 female rat after 24 hr of intravenous administration; format: ADME, organism-based; conditions: in vivo; outline: as §1
Rattus norvegicus [29] = test: Distribution of radioactivity in lungs of Fischer 344 female rat after 2 min of intravenous administration; format: ADME, organism-based, Lung; conditions: in vivo; outline: as §2
Rattus norvegicus [30] = test: Distribution of radioactivity in kidneys of Fischer 344 female rat after 30 min of intravenous administration; format: ADME, organism-based, Kidney; conditions: in vivo, 0.5 h
Rattus norvegicus [31] = test: Distribution of radioactivity in Thyroid of Fischer 344 female rat after 6 hr of intravenous administration; format: ADME, organism-based; conditions: in vivo; outline: as §1

Compound: O=C(O)CCCCCCCC[Te]CCCCCCCC[131I]
- Distribution of radioactivity (Rattus norvegicus [1]): 3.23 dose g-1
- Distribution of radioactivity (Rattus norvegicus [2]): 0.016 dose g-1
- Distribution of radioactivity (Rattus norvegicus [3]): 0.72 dose g-1
- Distribution of radioactivity (Rattus norvegicus [4]): 0.04 dose g-1
- Distribution of radioactivity (Rattus norvegicus [5]): 0.014 dose g-1
- Distribution of radioactivity (Rattus norvegicus [6]): 1.86 dose g-1
- Distribution of radioactivity (Rattus norvegicus [7]): 0.016 dose g-1
- Distribution of radioactivity (Rattus norvegicus [8]): 0.48 dose g-1
- Distribution of radioactivity (Rattus norvegicus [9]): < 0.002 dose g-1
- Distribution of radioactivity (Rattus norvegicus [10]): 1.75 dose g-1
- Distribution of radioactivity (Rattus norvegicus [11]): 0.75 dose g-1
- Distribution of radioactivity (Rattus norvegicus [12]): 166 dose g-1
- Distribution of radioactivity (Rattus norvegicus [13]): 0.03 dose g-1
- Distribution of radioactivity (Rattus norvegicus [14]): 0.54 dose g-1
- Distribution of radioactivity (Rattus norvegicus [15]): 226 dose g-1
- Distribution of radioactivity (Rattus norvegicus [16]): 0.61 dose g-1
- Distribution of radioactivity (Rattus norvegicus [17]): 0.031 dose g-1
- Distribution of radioactivity (Rattus norvegicus [18]): 0.02 dose g-1
- Distribution of radioactivity (Rattus norvegicus [19]): 0.17 dose g-1
- Distribution of radioactivity (Rattus norvegicus [20]): 6.27 dose g-1
- Distribution of radioactivity (Rattus norvegicus [21]): 41.9 dose g-1
- Distribution of radioactivity (Rattus norvegicus [22]): 0.04 dose g-1
- Distribution of radioactivity (Rattus norvegicus [23]): 0.06 dose g-1
- Distribution of radioactivity (Rattus norvegicus [24]): 1.14 dose g-1
- Distribution of radioactivity (Rattus norvegicus [25]): 0.51 dose g-1
- Distribution of radioactivity (Rattus norvegicus [26]): 2.01 dose g-1
- Distribution of radioactivity (Rattus norvegicus [27]): 0.08 dose g-1
- Distribution of radioactivity (Rattus norvegicus [28]): 0.08 dose g-1
- Distribution of radioactivity (Rattus norvegicus [29]): 1.4 dose g-1
- Distribution of radioactivity (Rattus norvegicus [30]): 0.8 dose g-1
- Distribution of radioactivity (Rattus norvegicus [31]): 184 dose g-1
